The record followed here is ChEMBL document CHEMBL1147012 (Bioorg Med Chem Lett, 2006).

Assay [1] relates to PC-3. Kind of assay: Cytotoxicity against human PC3 cell line. The format is functional, cell-based.
Assay [2] addresses Tubulin. Kind of assay: Inhibition of microtubule polymerization. The format is functional, Homo sapiens. Put shortly: (§1)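 Microtubule polymerization assay run with a fixed, short incubation time.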
The target in assay [3] is T1, Tubulin (Homo sapiens) (UniProt P68371+Q9H4B7+P0DPH7+P68366+Q13509+Q71U36+P04350+Q3ZCM7+P07437+P68363+Q9BQE3+Q6PEY2+Q13885+Q9BVA1+Q9BUF5). Description: Inhibition of microtubule polymerization up to 150 uM.
For assay [4], the target named is T1, Tubulin (Homo sapiens). Kind of assay: Inhibition of microtubule polymerization up to 150 uM. The assay is classed as functional. The method in brief: as §1

The IC50 is the midpoint of a concentration-inhibition curve. Higher therefore signals lower potency.

Activity calls are given as the source filed them. No cut-off for these calls is given here.

Regarding `COc1cc2c(c(OC)c1OC)-c1ccc(OC)c(=O)cc1[C@@H](NCC(C)=O)CC2`, in assay [1], half-maximal inhibition (IC50) required 0.0076 µM. In assay [1], `COc1cc2c(c(OC)c1OC)-c1ccc(=O)c(OC)cc1[C@@H](Nc1ccc([N+](=O)[O-])cc1[N+](=O)[O-])CC2` gave a concentration for half-maximal inhibition (IC50) of 5.7 µM.

With `COc1cc2c(c(OC)c1OC)-c1ccc(OC)c(=O)cc1[C@@H](NS(=O)(=O)c1ccccc1[N+](=O)[O-])CC2`, the IC50 was 5.6 µM in assay [2] and 0.0198 µM in assay [1]. For `CCN[C@H]1CCc2cc(OC)c(OC)c(OC)c2-c2ccc(=O)c(OC)cc21`, the IC50 in assay [1] was 1.72 µM. In addition, the result in assay [3] was inactive. In turn, `COc1cc2c(c(OC)c1OC)-c1ccc(=O)c(OC)cc1[C@@H](NC(C)=O)CC2` [ISOCOLCHICINE] had an IC50 in assay [1] of 4.6 µM.

Regarding `COc1cc2c(c(OC)c1OC)-c1ccc(=O)c(OC)cc1[C@@H](/N=C(/C)S)CC2`, the result in assay [4] was inactive. This molecule had a concentration for half-maximal inhibition (IC50) in assay [1] of 1.75 µM.

Consider `COc1cc2c(c(OC)c1OC)-c1ccc(=O)c(OC)cc1[C@@H](NS(=O)(=O)c1ccc([N+](=O)[O-])cc1[N+](=O)[O-])CC2`, for which the IC50 in assay [2] was 59 µM; in assay [1], 10.2 µM.

As for `COc1cc2c(c(OC)c1OC)-c1ccc(OC)c(=O)cc1[C@@H](Nc1ccc([N+](=O)[O-])cc1[N+](=O)[O-])CC2`, the figures for the IC50 in assay [2] and in assay [1] were 4.6 µM and 0.009 µM, respectively. Turning to `COc1cc2c(c(OC)c1OC)-c1ccc(OC)c(=O)cc1[C@@H](/N=C(/C)S)CC2`, the IC50 was 2.2 µM in assay [2] and 0.0975 µM in assay [1].

In the case of `COc1cc2c(c(OC)c1OC)-c1ccc(=O)c(OC)cc1[C@@H](NCC(C)=O)CC2`, the IC50 was found to be 68 µM in assay [2] and 0.093 µM in assay [1]. For `COc1cc2c(c(OC)c1OC)-c1ccc(=O)c(OC)cc1[C@@H](NS(=O)(=O)c1ccccc1[N+](=O)[O-])CC2` the same measures were 58 µM and 0.905 µM.

In assay [1], `CCN[C@H]1CCc2cc(OC)c(OC)c(OC)c2-c2ccc(OC)c(=O)cc21` registered an IC50 of 0.0176 µM. With `COc1cc2c(c(OC)c1OC)-c1ccc(OC)c(=O)cc1[C@@H](NS(=O)(=O)c1ccc([N+](=O)[O-])cc1[N+](=O)[O-])CC2`, the IC50 stood at 9.7 µM in assay [2] and 0.05 µM in assay [1].
